From ChEMBL document CHEMBL4765233, “From Lead to Drug Candidate: Optimization of 3-(Phenylethynyl)-1H-pyrazolo[3,4-d]pyrimidin-4-amine Derivatives as Agents for the Treatment of Triple Negative Breast Cancer” (J Med Chem, 2016) come the findings set out here.

The IC50 is the concentration that gives 50% inhibition. The term half-life denotes how long it takes for the measured level to halve. Read a low half-life as rapid decline. As a reminder, the AUC(0-t) is exposure summed from dosing to a finite time, without extrapolation to infinity. The Cmax is the highest concentration seen after dosing. For orientation: AUC(0-inf) means the area under the concentration-time curve extrapolated to infinity. The low end stands for low exposure, the high end for high exposure. Usually Tmax stands for the time at which the peak concentration occurs.

SMILES strings stand for the structures. Calls of active or inactive are those of the source. No cut-off for these calls is given here. Bounds are passed on as bounds.

Series [1] has as its system MDA-MB-231. Briefly: Antitumor activity against human MDA-MB-231 cells xenografted in SCID mouse assessed as tumor growth inhibition at 20 mg/kg, po qd for 15 days and measured every 3 days. The conditions noted are these: MDA-MB-231, po, 360 h, read-out: INH. For orientation: Xenograft models place foreign cells or tissue in a host animal.
Series [2] relates to HepG2. Briefly: Antiproliferative activity against human HepG2 cells assessed as reduction in cell viability incubated for 72 hrs by MTT assay. It is filed as ADME, cell-based. The settings on record: HepG2, 72 h.
Series [3] is described as follows: Toxicity in SCID mouse xenografted with MDA-MB-231 cells assessed as change in body weight at 20 mg/kg, po qd for 15 days and measured every 3 days. The settings on record: in vivo, 360 h, dose 20 mg/kg/day, time 15 day. It is filed as organism-based.
A short description of series [4]: Toxicity in SCID mouse xenografted with MDA-MB-231 cells assessed as animal death at 20 mg/kg, po qd for 15 days. It is filed as organism-based. The settings on record: in vivo, dose 20 mg/kg/day, time 15 day, read-out: Activity.
Series [5] is described as follows: Toxicity against SCID mouse xenografted with human MDA-MB-231 cells assessed as change in body weight at 10 mg/kg, iv administered weekly for 21 days and measured every 3 days. The conditions noted are these: in vivo, 504 h, time 21 day. It counts as organism-based. The method, boiled down: (§1)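 Exponential-phase cells washed and injected subcutaneously (5 × 10^6 cells in 100 μL) into 5–6-week SCID mice. At 150–200 mm3, mice randomised to groups of 6. Oral dosing daily in water with 25% PEG400 and 5% DMSO; paclitaxel 10 mg/kg weekly by tail vein. Body weight measured every 3 days and side effects checked daily.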

In series [6] the test system is MDA-MB-231. The experiment in a line: Antitumor activity against human MDA-MB-231 cells xenografted in SCID mouse assessed as tumor growth inhibition at 10 mg/kg, iv administered weekly for 21 days and measured every 3 days. It is filed as functional, organism-based. The settings on record: time 21.0 day. The method, boiled down:
(§2)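 SCID mice (5−6 weeks) injected subcutaneously with 100 μL of cells at 5 × 10^7/mL. At 150−200 mm3 mice randomized, 6 per group. Oral compounds given in water with 25% PEG400 plus 5% DMSO; paclitaxel given 10 mg/kg/week iv. Tumor volume a×b²/2 and body weight measured every 3 days. Inhibition rate (c−d)/c×100% against vehicle control.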

Series [7] can be described thus: Toxicity against SCID mouse xenografted with human MDA-MB-435 cells assessed as change in body weight at 10 mg/kg, iv administered weekly for 21 days and measured every 3 days. It counts as organism-based. The conditions noted are these: in vivo, 504 h, time 21 day. Summed up: as §1
The subject of series [8] is MDA-MB-435 (Homo sapiens). The experiment in a line: Antitumor activity against human MDA-MB-435 cells xenografted in SCID mouse assessed as tumor growth inhibition at 10 mg/kg, iv administered weekly for 21 days and measured every 3 days. The conditions noted are these: time 21.0 day.
Series [9] is described as follows: Toxicity in SCID mouse xenografted with MDA-MB-231 cells assessed as change in body weight at 40 mg/kg, po qd for 15 days and measured every 3 days. It counts as organism-based. The conditions noted are these: in vivo, 360 h, dose 40 mg/kg/day, time 15 day.
For series [10], the system named is MDA-MB-231. The experiment in a line: Antiproliferative activity against human MDA-MB-231 cells assessed as reduction in cell viability incubated for 72 hrs by MTT assay. The settings on record: MDA-MB-231, 72 h. It counts as functional, cell-based. The method, boiled down: (§3)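 MTT viability assay. ATCC cell lines were grown in designated medium with 10% FBS at 37 °C, 5% CO2. Cells seeded at 1500−30000 per well and incubated 24 h, then exposed to compound (0−10 μg/mL) for 72 h. MTT added for 2−4 h. Formazan dissolved in DMSO (adherent) or acidified SDS overnight (suspension), absorbance read at 570 nm. Triplicates; IC50 calculated.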
On the technique in general: Tetrazolium dyes change colour on reduction, which living cells bring about.

For series [11], the target named is Voltage-gated inwardly rectifying potassium channel KCNH2 (Homo sapiens, UniProt Q12809). Briefly: Inhibition of human ERG expressed in CHO cells at -80 mV holding potential by automated Qpatch electrophysiological assay.
Chain of Voltage-gated inwardly rectifying potassium channel KCNH2 (Q12809 whole entry): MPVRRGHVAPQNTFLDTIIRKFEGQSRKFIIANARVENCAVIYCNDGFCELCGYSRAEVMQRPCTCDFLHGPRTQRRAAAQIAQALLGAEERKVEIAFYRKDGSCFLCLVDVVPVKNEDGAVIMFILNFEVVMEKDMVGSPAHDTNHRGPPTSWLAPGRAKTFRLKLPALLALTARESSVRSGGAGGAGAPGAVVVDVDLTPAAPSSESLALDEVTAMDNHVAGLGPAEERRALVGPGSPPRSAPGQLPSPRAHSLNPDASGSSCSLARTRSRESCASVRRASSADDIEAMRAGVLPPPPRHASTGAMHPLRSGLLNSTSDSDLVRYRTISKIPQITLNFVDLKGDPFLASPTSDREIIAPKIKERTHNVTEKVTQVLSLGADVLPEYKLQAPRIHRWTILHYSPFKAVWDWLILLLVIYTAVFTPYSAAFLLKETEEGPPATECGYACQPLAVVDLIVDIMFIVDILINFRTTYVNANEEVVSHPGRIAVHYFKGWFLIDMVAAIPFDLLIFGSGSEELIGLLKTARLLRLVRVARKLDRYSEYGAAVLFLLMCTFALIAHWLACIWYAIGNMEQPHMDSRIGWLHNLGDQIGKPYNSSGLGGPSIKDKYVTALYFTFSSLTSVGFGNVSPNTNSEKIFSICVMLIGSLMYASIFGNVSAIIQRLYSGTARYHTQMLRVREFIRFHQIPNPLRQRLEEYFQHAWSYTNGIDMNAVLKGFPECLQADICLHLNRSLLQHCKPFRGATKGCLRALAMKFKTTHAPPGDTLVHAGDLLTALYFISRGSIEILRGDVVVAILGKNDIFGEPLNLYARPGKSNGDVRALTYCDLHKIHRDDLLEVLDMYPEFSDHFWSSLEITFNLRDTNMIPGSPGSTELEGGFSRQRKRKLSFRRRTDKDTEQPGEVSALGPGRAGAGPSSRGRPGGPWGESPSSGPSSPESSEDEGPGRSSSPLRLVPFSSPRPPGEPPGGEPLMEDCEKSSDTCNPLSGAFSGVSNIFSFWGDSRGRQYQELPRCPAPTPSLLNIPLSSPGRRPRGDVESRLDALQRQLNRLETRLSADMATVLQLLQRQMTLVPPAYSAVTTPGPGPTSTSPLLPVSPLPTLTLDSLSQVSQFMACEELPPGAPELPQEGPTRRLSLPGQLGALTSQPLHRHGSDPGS
Series [12] in a line: Toxicity in SCID mouse xenografted with MDA-MB-231 cells assessed as animal death at 40 mg/kg, po qd for 15 days. It counts as organism-based. The settings on record: in vivo, dose 40 mg/kg/day, time 15 day, read-out: Activity.
The subject of series [13] is MDA-MB-231. Briefly: Antitumor activity against human MDA-MB-231 cells xenografted in SCID mouse assessed as tumor growth inhibition at 40 mg/kg, po qd for 15 days and measured every 3 days. It is filed as functional. The conditions noted are these: MDA-MB-231, po, 360 h, time 15 day. The method, boiled down: as §2
Series [14] has as its system MDA-MB-435. Briefly: Antiproliferative activity against human MDA-MB-435 cells assessed as reduction in cell viability incubated for 72 hrs by MTT assay. It counts as functional, cell-based. The settings on record: MDA-MB-435, 72 h. Summed up: as §3
The nature of series [15]: Half-life in Sprague-Dawley rat at 10 mg/kg, po administered via gavage by LC-MS analysis. It is filed as ADME, organism-based. The conditions noted are these: in vivo.
A short description of series [16]: AUC (0 to t) in Sprague-Dawley rat at 10 mg/kg, po administered via gavage by LC-MS analysis. The conditions noted are these: in vivo. Further details: dose 10 mg/kg. It counts as ADME, organism-based.
Series [17] can be described thus: Cmax in Sprague-Dawley rat at 10 mg/kg, po administered via gavage by LC-MS analysis. The settings on record: in vivo. Also on record: route oral, dose 10 mg/kg. It is filed as ADME, organism-based.
Series [18] is described as follows: AUC (0 to infinity) in Sprague-Dawley rat at 10 mg/kg, po administered via gavage by LC-MS analysis. It is filed as ADME, organism-based. Further details: time infinity, route oral, dose 10 mg/kg. The conditions noted are these: in vivo.
Series [19] in a line: Tmax in Sprague-Dawley rat at 10 mg/kg, po administered via gavage by LC-MS analysis. It counts as ADME, organism-based. The settings on record: in vivo.

On to `Cc1ccc(NC(=O)c2cccc(C(F)(F)F)c2)cc1C#Cc1nn([C@H]2CC[C@@H](O)CC2)c2ncnc(N)c12`, for which, in series [1], the inhibition in vivo at 20 mg/kg/day was 70.2%. Besides, in [2], the half-maximal inhibitory concentration (IC50) was 7.9 µM. The Activity in series [3] was -2%. Also, in series [4], the mortality at 360 h was found to be 0%.
Consider `CC(=O)O[C@H]1C(=O)[C@@]2(C)[C@H]([C@H](OC(=O)c3ccccc3)[C@]3(O)C[C@H](OC(=O)[C@H](O)[C@@H](NC(=O)c4ccccc4)c4ccccc4)C(C)=C1C3(C)C)[C@]1(OC(C)=O)CO[C@@H]1C[C@@H]2O` [PACLITAXEL], for which the Activity entry in series [5] and in series [7] was “Non-Toxic” in each case. The result in series [6] and in [8] was Active.
With `Cc1ccc(NC(=O)c2ccc(Cl)c(C(F)(F)F)c2)cc1C#Cc1nn([C@H]2CC[C@H](O)CC2)c2ncnc(N)c12`, in series [9], the Activity was -13.4%. Also, the IC50 is 0.016 µM in [10], over 10 µM in [2], over 30 µM in [11] and 0.037 µM in series [14]. In series [12], the mortality at 360 h was 0%. Further, the inhibition in vivo at 40 mg/kg/day in [13] worked out at 96.1%.
On to `Cc1ccc(NC(=O)c2cccc(C(F)(F)F)c2)cc1C#Cc1nn([C@H]2CC[C@H](O)CC2)c2ncnc(N)c12`, for which, in series [1], the inhibition in vivo at 20 mg/kg/day came out at 79.6%. This molecule had a half-life in series [15] of 4.7 h. For the same molecule, the Activity in series [9] was found to be 3.1%; in [3], 3.5%. The molecule also returned an area under the curve AUC(0-t) in [16] of 0.96 µg·h/mL. The peak level in series [17] (Cmax) was 0.128 µg/mL. Also, the AUC(0-inf) in series [18] stood at 0.976 µg·h/mL. For the same molecule, the time of peak concentration (Tmax) in series [19] worked out at 6 h. Besides, the mortality at 360 h in series [12] and in series [4] was 0% in each case. In [13], the inhibition in vivo at 40 mg/kg/day came out at 89.1%.
